ChEMBL document CHEMBL4270612, “Discovery of dual GyrB/ParE inhibitors active against Gram-negative bacteria” (Eur J Med Chem, 2018)
Converted amounts (≈) assume the structure as drawn.

Assays:
Pseudomonas aeruginosa [1] = assay: Antibacterial activity against Pseudomonas aeruginosa ARC3509 after 24 hrs by broth microdilution method; assay type: functional; settings: ARC3509, 24 h
In short: (§1)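 Broth microdilution per CLSI. Bacterial suspension adjusted to 1×10^6 CFU/mL in cation-adjusted Mueller–Hinton broth and mixed 1:1 with 2-fold serial compound dilutions. Final DMSO 2.5% v/v. Plates incubated at 35 °C with shaking at 140 rpm for 24 h.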

Acinetobacter baumannii [2] = assay: Antibacterial activity against Acinetobacter baumannii ARC3484 after 24 hrs by broth microdilution method; assay type: functional; settings: ARC3484, 24 h
In short: (§2)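 Broth microdilution per CLSI. Bacterial suspension adjusted to 1×10^6 CFU/mL in cation-adjusted Mueller–Hinton broth and mixed 1:1 with 2-fold serial compound dilutions. Plates incubated at 35 °C with shaking at 140 rpm for 24 h.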

Acinetobacter baumannii [3] = assay: Antibacterial activity against Acinetobacter baumannii ARC3882 after 24 hrs by broth microdilution method; assay type: functional; settings: ARC3882, 24 h; in short: as §1
Haemophilus influenzae = assay: Antibacterial activity against Haemophilus influenzae ATCC 49247 after 24 hrs by broth microdilution method; assay type: functional; settings: ATCC 49247, 24 h; in short: as §1
Acinetobacter baumannii [4] = assay: Antibacterial activity against Acinetobacter baumannii ARC3486 after 24 hrs by broth microdilution method; assay type: functional; settings: ARC3486, 24 h; in short: as §1
Pseudomonas aeruginosa [5] = assay: Antibacterial activity against Pseudomonas aeruginosa ARC4060 after 24 hrs by broth microdilution method; assay type: functional; settings: ARC4060, 24 h; in short: as §1
Pseudomonas aeruginosa [6] = assay: Antibacterial activity against Pseudomonas aeruginosa ARC3505 after 24 hrs by broth microdilution method; assay type: functional; settings: ARC3505, 24 h; in short: as §1
Pseudomonas aeruginosa [7] = assay: Antibacterial activity against Pseudomonas aeruginosa ARC003 after 24 hrs by broth microdilution method; assay type: functional; settings: ARC003, 24 h; in short: as §1
Acinetobacter baumannii [8] = assay: Antibacterial activity against Acinetobacter baumannii ARC3489 after 24 hrs by broth microdilution method; assay type: functional; settings: ARC3489, 24 h; in short: as §1
Acinetobacter baumannii [9] = assay: Antibacterial activity against Acinetobacter baumannii ARC2675 after 24 hrs by broth microdilution method; assay type: functional; settings: ARC2675, 24 h; in short: as §2
Pseudomonas aeruginosa [10] = assay: Antibacterial activity against Pseudomonas aeruginosa PAO1 after 24 hrs by broth microdilution method; assay type: functional; settings: PAO1, 24 h; in short: as §1
Acinetobacter baumannii [11] = assay: Antibacterial activity against Acinetobacter baumannii ARC3658 after 24 hrs by broth microdilution method; assay type: functional; settings: ARC3658, 24 h; in short: as §1
Acinetobacter baumannii [12] = assay: Antibacterial activity against Acinetobacter baumannii ARC3515 after 24 hrs by broth microdilution method; assay type: functional; settings: ARC3515, 24 h; in short: as §1
[13] = Growth inhibition of human A549 cells; assay type: cell-based
Acinetobacter baumannii [14] = assay: Antibacterial activity against Acinetobacter baumannii ARC3493 after 24 hrs by broth microdilution method; assay type: functional; settings: ARC3493, 24 h; in short: as §1
Streptococcus pyogenes = assay: Antibacterial activity against Streptococcus pyogenes ARC838 after 24 hrs by broth microdilution method; assay type: functional; settings: ARC838, 24 h; in short: as §2
Escherichia coli [15] = assay: Antibacterial activity against tolC deficient Escherichia coli after 24 hrs by broth microdilution method; assay type: functional
In short: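 Broth microdilution per CLSI guidelines. Inoculum adjusted to 1×10^6 CFU/mL in cation-adjusted Mueller–Hinton broth, added 1:1 to 2-fold serial compound dilutions; final DMSO 2.5% v/v. Plates incubated 35 °C, 140 rpm, 24 h.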

Acinetobacter baumannii [16] = assay: Antibacterial activity against Acinetobacter baumannii ARC3492 after 24 hrs by broth microdilution method; assay type: functional; settings: ARC3492, 24 h; in short: as §2
Acinetobacter baumannii [17] = assay: Antibacterial activity against Acinetobacter baumannii ARC3495 after 24 hrs by broth microdilution method; assay type: functional; settings: ARC3495, 24 h; in short: as §1
Pseudomonas aeruginosa [18] = assay: Antibacterial activity against Pseudomonas aeruginosa ARC3729 after 24 hrs by broth microdilution method; assay type: functional; settings: ARC3729, 24 h; in short: as §1
Staphylococcus aureus [19] = assay: Antibacterial activity against Staphylococcus aureus ATCC 29213 after 24 hrs in presence of 2% human albumin by broth microdilution method; assay type: functional; settings: ATCC 29213, 24 h
Pseudomonas aeruginosa [20] = assay: Antibacterial activity against Pseudomonas aeruginosa ARC4068 after 24 hrs by broth microdilution method; assay type: functional; settings: ARC4068, 24 h; in short: as §2
Staphylococcus aureus [21] = assay: Antibacterial activity against Staphylococcus aureus ATCC 29213 after 24 hrs by broth microdilution method; assay type: functional; settings: ATCC 29213, 24 h; in short: as §1
Pseudomonas aeruginosa [22] = assay: Antibacterial activity against Pseudomonas aeruginosa ARC3506 after 24 hrs by broth microdilution method; assay type: functional; settings: ARC3506, 24 h; in short: as §1
Candida albicans = assay: Antifungal activity against Candida albicans ATCC 90028 after 24 hrs by broth microdilution method; assay type: functional; settings: ATCC 90028, 24 h
Staphylococcus aureus [23] = assay: Antibacterial activity against methicillin-resistant Staphylococcus aureus FQ-R after 24 hrs by broth microdilution method; assay type: functional
In short: (§3)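 Broth microdilution per CLSI. Bacterial suspensions adjusted to 1×10^6 CFU/mL in cation-adjusted Mueller–Hinton broth, mixed 1:1 with 2-fold serial compound dilutions (final DMSO 2.5% v/v). Incubation 35 °C, 140 rpm, 24 h.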

Pseudomonas aeruginosa [24] = assay: Antibacterial activity against Pseudomonas aeruginosa ARC3502 after 24 hrs by broth microdilution method; assay type: functional; settings: ARC3502, 24 h; in short: as §2
Acinetobacter baumannii [25] = assay: Antibacterial activity against Acinetobacter baumannii ARC2728 after 24 hrs by broth microdilution method; assay type: functional; settings: ARC2728, 24 h; in short: as §1
Acinetobacter baumannii [26] = assay: Antibacterial activity against Acinetobacter baumannii ARC3659 after 24 hrs by broth microdilution method; assay type: functional; settings: ARC3659, 24 h; in short: as §1
Pseudomonas aeruginosa [27] = assay: Antibacterial activity against Pseudomonas aeruginosa ARC3612 after 24 hrs by broth microdilution method; assay type: functional; settings: ARC3612, 24 h; in short: as §1
Acinetobacter baumannii [28] = assay: Antibacterial activity against Acinetobacter baumannii ARC3513 after 24 hrs by broth microdilution method; assay type: functional; settings: ARC3513, 24 h; in short: as §1
Acinetobacter baumannii [29] = assay: Antibacterial activity against Acinetobacter baumannii ARC2674 after 24 hrs by broth microdilution method; assay type: functional; settings: ARC2674, 24 h; in short: as §1
Enterobacter cloacae = assay: Antibacterial activity against Enterobacter cloacae ARC3528 after 24 hrs by broth microdilution method; assay type: functional; settings: ARC3528, 24 h; in short: as §1
Acinetobacter baumannii [30] = assay: Antibacterial activity against Acinetobacter baumannii ARC2779 after 24 hrs by broth microdilution method; assay type: functional; settings: ARC2779, 24 h; in short: as §1
Acinetobacter baumannii [31] = assay: Antibacterial activity against Acinetobacter baumannii ARC2782 after 24 hrs by broth microdilution method; assay type: functional; settings: ARC2782, 24 h; in short: as §1
Pseudomonas aeruginosa [32] = assay: Antibacterial activity against Pseudomonas aeruginosa harboring MexABCDXY deletion mutant after 24 hrs by broth microdilution method; assay type: functional; in short: as §3
Staphylococcus aureus [33] = assay: Antibacterial activity against methicillin-resistant Staphylococcus aureus USA100 after 24 hrs by broth microdilution method; assay type: functional; settings: USA100, 24 h; in short: as §3
[34] = Thermodynamic solubility of the compound at pH 7.4; assay type: physicochemical; settings: buffer, BLD = below limit of detection
Pseudomonas aeruginosa [35] = assay: Antibacterial activity against Pseudomonas aeruginosa ARC3756 after 24 hrs by broth microdilution method; assay type: functional; settings: ARC3756, 24 h; in short: as §2
Escherichia coli [36] = assay: Antibacterial activity against Escherichia coli after 24 hrs by broth microdilution method; assay type: functional; in short: as §1
Pseudomonas aeruginosa [37] = assay: Antibacterial activity against Pseudomonas aeruginosa ARC3607 after 24 hrs by broth microdilution method; assay type: functional; settings: ARC3607, 24 h; in short: as §1
Acinetobacter baumannii [38] = assay: Antibacterial activity against Acinetobacter baumannii ARC2780 after 24 hrs by broth microdilution method; assay type: functional; settings: ARC2780, 24 h; in short: as §2
Enterococcus faecalis = assay: Antibacterial activity against Enterococcus faecalis ATCC 29212 after 24 hrs by broth microdilution method; assay type: functional; settings: ATCC 29212, 24 h; in short: as §1

`CCNC(=O)Nc1cc(-c2nc(C(F)(F)F)cs2)c(-c2cc3ncccc3nc2N2C3CCC2CN(C)C3)cn1` showed an MIC (Pseudomonas aeruginosa [1]) of 16 µg/mL (≈ 28.1 µM), an MIC (Acinetobacter baumannii [2]) of 4 µg/mL (≈ 7.03 µM) and an MIC (Acinetobacter baumannii [3]) of 2 µg/mL (≈ 3.52 µM). For the same compound, the MIC (Haemophilus influenzae) was 0.25 µg/mL (≈ 0.44 µM), the MIC (Acinetobacter baumannii [4]) was 2 µg/mL (≈ 3.52 µM) and the MIC (Pseudomonas aeruginosa [5]) was 16 µg/mL (≈ 28.1 µM). The MIC (Pseudomonas aeruginosa [6]) was 32 µg/mL (≈ 56.3 µM), the MIC (Pseudomonas aeruginosa [7]) was 4 µg/mL (≈ 7.03 µM) and the MIC (Acinetobacter baumannii [8]) was 2 µg/mL (≈ 3.52 µM). The MIC (Acinetobacter baumannii [9]) was 4 µg/mL (≈ 7.03 µM), the MIC (Pseudomonas aeruginosa [10]) was 9.09 µg/mL (≈ 16 µM) and the MIC (Acinetobacter baumannii [11]) was 2 µg/mL (≈ 3.52 µM). For the same compound, the MIC (Acinetobacter baumannii [12]) was 4 µg/mL (≈ 7.03 µM), the GI50 [13] was greater than 25 µM and the MIC (Acinetobacter baumannii [14]) was 2 µg/mL (≈ 3.52 µM). The MIC (Streptococcus pyogenes) was less than 0.06 µg/mL, the MIC (Escherichia coli [15]) was 0.14 µg/mL (≈ 0.246 µM) and the MIC (Acinetobacter baumannii [16]) was 2 µg/mL (≈ 3.52 µM). The MIC (Acinetobacter baumannii [17]) was 2 µg/mL (≈ 3.52 µM), the MIC (Pseudomonas aeruginosa [18]) was 8 µg/mL (≈ 14.1 µM) and the MIC (Staphylococcus aureus [19]) was less than 0.06 µg/mL. The MIC (Pseudomonas aeruginosa [20]) was 16 µg/mL (≈ 28.1 µM), the MIC (Staphylococcus aureus [21]) was less than 0.06 µg/mL and the MIC (Pseudomonas aeruginosa [22]) was 16 µg/mL (≈ 28.1 µM). The MIC (Candida albicans) was greater than 64 µg/mL, the MIC (Staphylococcus aureus [23]) was less than 0.06 µg/mL and the MIC (Pseudomonas aeruginosa [24]) was 16 µg/mL (≈ 28.1 µM). The MIC (Acinetobacter baumannii [25]) was 1 µg/mL (≈ 1.76 µM), the MIC (Acinetobacter baumannii [26]) was 2 µg/mL (≈ 3.52 µM) and the MIC (Pseudomonas aeruginosa [27]) was 32 µg/mL (≈ 56.3 µM). It also gave an MIC (Acinetobacter baumannii [28]) of 8 µg/mL (≈ 14.1 µM), an MIC (Acinetobacter baumannii [29]) of 4 µg/mL (≈ 7.03 µM) and an MIC (Enterobacter cloacae) greater than 64 µg/mL. It also gave an MIC (Acinetobacter baumannii [30]) of 2 µg/mL (≈ 3.52 µM), an MIC (Acinetobacter baumannii [31]) of 2 µg/mL (≈ 3.52 µM) and an MIC (Pseudomonas aeruginosa [32]) of 0.56 µg/mL (≈ 0.985 µM). The MIC (Staphylococcus aureus [33]) was less than 0.06 µg/mL, the Therm_solubility [34] was “Bld” and the MIC (Pseudomonas aeruginosa [35]) was 16 µg/mL (≈ 28.1 µM). The MIC (Escherichia coli [36]) was 2.27 µg/mL (≈ 3.99 µM), the MIC (Pseudomonas aeruginosa [37]) was 64 µg/mL (≈ 113 µM) and the MIC (Acinetobacter baumannii [38]) was 0.5 µg/mL (≈ 0.879 µM). It also gave an MIC (Enterococcus faecalis) of less than 0.06 µg/mL.
